Source: ChEMBL document CHEMBL1136847, “Syntheses and potential anti-prostate cancer activities of ionone-based chalcones” (Bioorg Med Chem Lett, 2009)
pIC50: −log10 of the molar value. Calls of active or inactive are those of the source. The rule behind the calls is not given here.

Experiments:
LNCaP = test: Cytotoxicity against androgen-dependent human LNCAP cells with T877A AR mutant after 72 hrs by MTT assay; type: functional, cell-based
How it was run: (§1)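 Cells seeded at 6000–7000 per well in RPMI 1640 with 10% FBS, penicillin and streptomycin, left overnight, then exposed to a range of concentrations from DMSO stock (final DMSO 0.5%) for 72 h. MTT added for a further 2 h and formazan from viable cells read. IC50 taken from survival curves, 50% inhibition relative to 0.5% DMSO control; top concentration 150 µM.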

PC-3 = test: Cytotoxicity against androgen-independent human PC3 cells after 72 hrs by MTT assay; type: functional, cell-based; conditions: for pIC50: PC-3, 72 h; how it was run: as §1
CWR22R = test: Cytotoxicity against human 22Rv1 cells with H874Y AR mutant after 72 hrs by MTT assay; type: functional, cell-based; conditions: 22Rv1, 72 h; how it was run: as §1
[1] = Cytotoxicity against androgen-dependent human MDA PCa 2b cells with T877A/L701H AR mutant after 72 hrs by MTT assay; type: functional, cell-based
How it was run: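 Seeded at 6000–7000 cells per well in BRFF-HPC1 medium with 20% FBS, incubated overnight, then treated with serial concentrations diluted from DMSO stock (final DMSO 0.5%) for 72 h. Viability by MTT, 2 h with reagent, formazan measured. IC50 from survival curves as 50% inhibition versus 0.5% DMSO vehicle; maximum concentration tested 150 µM.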

[2] = Cytotoxicity against human RWPE1 cells after 72 hrs by MTT assay; type: cell-based; conditions: RWPE-1, 72 h
How it was run: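 Non-tumorigenic prostate epithelial line plated at 6000–7000 cells per well in keratinocyte serum-free medium with 0.05 mg/mL bovine pituitary extract and 5 ng/mL EGF; overnight attachment, then compounds at various concentrations in 0.5% final DMSO for 72 h. MTT 2 h, formazan read; IC50 from survival curves versus DMSO control.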

[3] = Cytotoxicity against androgen-independent human C4-2B cells with T877A mutant after 72 hrs by MTT assay; type: functional, cell-based; conditions: LNCaP C4-2B; how it was run: as §1

Structure (SMILES) | pIC50 (LNCaP) | pIC50 (PC-3) | pIC50 (CWR22R) | pIC50 [1] | pIC50 [2] | pIC50 [3] | Activity (PC-3)
CCOC(OCC)c1cccc(/C=C/C(=O)/C=C/C2=C(C)C(O)CCC2(C)C)c1 (centres undefined) | 5.74 | 5.33 |  |  |  |  | 
CC1=C(/C=C/C(=O)/C=C/c2cccc(C)c2)C(C)(C)CCC1 | 4.75 | 4.46 |  |  |  |  | 
CC1=C(/C=C/C(=O)/C=C/c2cccc([N+](=O)[O-])c2)C(C)(C)CCC1 | 5.57 | 5.00 |  |  |  |  | 
CC1=C(/C=C/C(=O)/C=C/c2ccc(O)c([N+](=O)[O-])c2)C(C)(C)CCC1 | 4.57 | < 4.30 |  |  |  |  | 
CC1=C(/C=C/C(=O)/C=C/c2cccc(C)c2)C(C)(C)CCC1O (centres undefined) | 5.39 | 5.21 | 5.36 | 4.72 |  |  | 
CC1=C(/C=C/C(=O)/C=C/c2cc(C(F)(F)F)ccc2F)C(C)(C)CCC1O (centres undefined) | 5.77 | 5.44 | 5.70 |  |  |  | 
CC1=C(/C=C/C(=O)/C=C/c2cccc(F)c2)C(C)(C)CCC1 | 4.89 | 4.73 |  |  |  |  | 
CC1=C(/C=C/C(=O)/C=C/c2cccc(C#N)c2)C(C)(C)CCC1O (centres undefined) | 5.74 | 5.14 | 5.66 |  | 5.72 |  | 
CC1=C(/C=C/C(=O)/C=C/c2cccc(F)c2)C(C)(C)CCC1O (centres undefined) | 5.36 | 4.80 | 5.25 |  |  |  | 
CC1=C(/C=C/C(=O)/C=C/c2ccccc2C(F)(F)F)C(C)(C)CCC1O (centres undefined) | 5.54 | 5.43 | 5.64 | 5.54 |  |  | 
CC1=C(/C=C/C(=O)/C=C/c2cccc(C(F)(F)F)c2F)C(C)(C)CCC1O (centres undefined) | 5.96 | 5.68 |  |  |  |  | 
CC1=C(/C=C/C(=O)/C=C/c2ccc(-c3ccccc3)cc2)C(C)(C)CCC1 | 4.83 | 4.32 |  |  |  |  | 
CC1=C(/C=C/C(=O)/C=C/c2cc(F)cc(C(F)(F)F)c2)C(C)(C)CCC1O (centres undefined) | 5.96 | 5.52 | 5.62 |  |  |  | 
CC1=C(/C=C/C(=O)/C=C/c2c(F)cccc2C(F)(F)F)C(C)(C)CCC1O (centres undefined) | 5.31 | 5.06 | 5.05 |  |  |  | 
CC1=C(/C=C/C(=O)/C=C/c2cc(C(F)(F)F)cc(C(F)(F)F)c2)C(C)(C)CCC1O (centres undefined) | 5.68 | 5.15 | 5.66 | 5.46 |  |  | 
COc1ccc(/C=C/C(=O)/C=C/C2=C(C)CCCC2(C)C)cc1OC | 5.02 | 4.38 |  |  |  |  | 
CC1=C(/C=C/C(=O)/C=C/c2ccccc2F)C(C)(C)CCC1O (centres undefined) | 5.54 | 4.98 | 5.48 |  |  |  | 
CC1=CCCC(C)(C)C1/C=C/C(=O)/C=C/c1cccc(C(F)(F)F)c1 (centres undefined) | 6.00 | 5.28 | 5.54 | 5.36 |  | 5.36 | 
CC1=C(/C=C/C(=O)/C=C/c2cccc([N+](=O)[O-])c2)C(C)(C)CCC1O (centres undefined) | 5.70 | 5.24 | 5.72 | 5.22 | 5.72 |  | 
CC1=C(/C=C/C(=O)/C=C/c2ccc(F)cc2)C(C)(C)CCC1O (centres undefined) | 5.41 | 5.21 | 5.12 |  |  | 5.40 | 
CC1=C(/C=C/C(=O)/C=C/c2cc(C(F)(F)F)cc(C(F)(F)F)c2)C(C)(C)CCC1 | 5.06 | 5.14 |  |  |  |  | 
CC1=CCCC(C)(C)C1/C=C/C(=O)/C=C/c1cccc([N+](=O)[O-])c1 (centres undefined) | 5.48 | 5.54 | 5.33 | 5.23 |  | 5.40 | 

Structure (SMILES) | pIC50 (LNCaP) | pIC50 (PC-3) | pIC50 (CWR22R) | pIC50 [1] | pIC50 [2] | pIC50 [3] | Activity (PC-3)
COc1ccc(/C=C/C(=O)/C=C/C2=C(C)CCCC2(C)C)cc1O | 5.00 | 4.43 |  |  |  |  | 
CC1=CCCC(C)(C)C1/C=C/C(=O)/C=C/c1ccc(C(F)(F)F)cc1 (centres undefined) | 5.33 | 5.10 | 5.48 | 5.15 |  | 5.28 | 
CC1=C(/C=C/C(=O)/C=C/c2cc([N+](=O)[O-])ccc2Cl)C(C)(C)CCC1 | 5.38 | 4.72 |  |  |  |  | 
CC1=CCCC(C)(C)C1/C=C/C(=O)/C=C/c1ccccc1F (centres undefined) | 5.80 | 5.32 | 5.03 | 5.08 |  | 5.22 | 
COc1cccc(/C=C/C(=O)/C=C/C2=C(C)C(O)CCC2(C)C)c1 (centres undefined) | 5.31 | 5.19 |  |  |  |  | 
CC1=C(/C=C/C(=O)/C=C/c2cc(C(F)(F)F)ccc2C(F)(F)F)C(C)(C)CCC1O (centres undefined) | 5.49 | 5.72 |  | 5.40 |  |  | 
CC1=C(/C=C/C(=O)/C=C/c2ccccc2)C(C)(C)CCC1O (centres undefined) | 5.24 | 4.81 | 5.10 | 4.90 |  | 5.74 | 
CC(=O)/C=C/C1C(C)=CCCC1(C)C (stereo not drawn) [ALPHA-IONONE] | 3.82 |  |  |  |  |  | inactive
CC1=CCCC(C)(C)C1/C=C/C(=O)/C=C/c1cc(C(F)(F)F)ccc1F (centres undefined) | 5.77 | 5.51 | 5.46 | 5.52 |  | 5.33 | 
CC1=CCCC(C)(C)C1/C=C/C(=O)/C=C/c1cccc(C)c1 (centres undefined) | 4.91 | 5.23 | 4.82 |  |  | 5.21 | 
CC1=C(/C=C/C(=O)/C=C/c2cccc(C(F)(F)F)c2)C(C)(C)CCC1 | 5.55 | 5.11 |  |  |  |  | 
COc1cc(/C=C/C(=O)/C=C/C2=C(C)CCCC2(C)C)ccc1O | 5.02 | 4.67 |  |  |  |  | 
CC1=C(/C=C/C(=O)/C=C/c2ccc(C(F)(F)F)cc2)C(C)(C)CCC1O (centres undefined) | 5.52 | 4.99 | 5.49 | 5.03 |  |  | 
CC1=C(/C=C/C(=O)/C=C/c2ccccc2F)C(C)(C)CCC1 | 4.97 | 4.66 |  |  |  |  | 
CC1=C(/C=C/C(=O)/C=C/c2ccc(F)cc2)C(C)(C)CCC1 | 5.14 | 4.59 |  |  |  |  | 
CCOc1ccc(/C=C/C(=O)/C=C/C2=C(C)CCCC2(C)C)cc1OCC | 5.09 | < 4.30 |  |  |  |  | 
CC1=CCCC(C)(C)C1/C=C/C(=O)/C=C/c1ccccc1C(F)(F)F (centres undefined) | 4.65 | 4.72 | 4.74 |  |  | 4.93 | 
CC1=C(/C=C/C(=O)/C=C/c2ccc([N+](=O)[O-])cc2)C(C)(C)CCC1O (centres undefined) | 5.38 | 4.82 | 5.39 |  |  |  | 
CC1=C(/C=C/C(=O)/C=C/c2ccc(C(F)(F)F)cc2)C(C)(C)CCC1 | 5.04 | 4.92 |  |  |  |  | 
CC1=C(/C=C/C(=O)/C=C/c2ccc(C(F)(F)F)cc2F)C(C)(C)CCC1O (centres undefined) | 5.59 | 5.34 | 5.42 |  |  |  | 
CC1=C(/C=C/C(=O)/C=C/c2ccc(F)c(C(F)(F)F)c2)C(C)(C)CCC1O (centres undefined) | 5.66 | 5.14 | 5.49 | 5.00 |  | 5.14 | 
